ChEMBL document CHEMBL4346706, “Anti-trypanosomal activity of doubly modified salinomycin derivatives” (Eur J Med Chem, 2019)
Active and inactive are the calls of the source. No cut-off for these calls is given here.

Experiments:
[1] = Cytotoxicity against human HL60 cells assessed as growth inhibition after 24 hrs by resazurin dye based assay; type: cell-based, HL-60
Summary of the method: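 HL-60 cells seeded at 5 × 10^4 ml^-1 in Baltz medium with 16.7% heat-inactivated bovine serum, 0.9% DMSO. 37 °C, 5% CO2. Tenfold dilutions from 100 μM to 1 pM. After 24 h, resazurin added and incubation continued a further 48 h. Absorbance read at 570 nm, reference 630 nm. GI50 by linear interpolation against DMSO-only wells. Mean ± SD of three independent experiments.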

[2] = test system: Trypanosoma brucei; test: Antitrypanosomal activity against bloodstream form of Trypanosoma brucei 427-221a assessed as growth inhibition measured after 72 hrs by resazurin dye based assay
[3] = Selectivity index, ratio of GI50 for human HL60 cells to GI50 for bloodstream form of Trypanosoma brucei 427-221a; type: toxicity; settings: read-out: RatioGI50
[4] = test system: Trypanosoma brucei; test: Antitrypanosomal activity against bloodstream form of Trypanosoma brucei 427-221a assessed as increase in iono-phoresis by measuring cell swelling at 100 uM measured every 10 mins for 1 hr by light scattering based microplate reader analysis; type: functional, organism-based
Summary of the method: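 Light-scattering swelling assay. Bloodstream forms at 5 × 10^7 cells ml^-1 in Baltz medium with 100 μM ionophore and 0.9% DMSO; controls had DMSO only. Absorbance at 490 nm read every 10 min for one hour. A fall in absorbance is taken as a rise in cell volume. Means of three experiments.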

[5] = Antiproliferative activity against human HMLER cells assessed as reduction in cell viability after 72 hrs by Cell-Titer Blue reagent based fluorescence microplate reader analysis; type: functional

CC[C@@H](C(=O)[C@@H](C)[C@@H](O)[C@H](C)[C@@H]1O[C@@H]([C@@H](CC)C(=O)O)CC[C@@H]1C)[C@H]1O[C@]2(C=C[C@@H](O)[C@]3(CC[C@@](C)([C@H]4CC[C@](O)(CC)[C@H](C)O4)O3)O2)[C@H](C)C[C@@H]1C [SALINOMYCIN]
GI50 at 24 h [1]: 6.63 µM | GI50 [2]: 0.21 µM | selectivity ratio [3]: 31.6

CC[C@@H](C(=O)[C@@H](C)[C@@H](O)[C@H](C)[C@@H]1O[C@@H]([C@@H](CC)C(=O)NCCc2ccc(F)cc2)CC[C@@H]1C)[C@H]1O[C@]2(C=C[C@@H](O)[C@]3(CC[C@@](C)([C@H]4CC[C@](O)(CC)[C@H](C)O4)O3)O2)[C@H](C)C[C@@H]1C
GI50 at 24 h [1]: 11.6 µM | GI50 [2]: 2.87 µM | selectivity ratio [3]: 4

Cc1ccc(C(=O)Nc2ccc(S(=O)(=O)O)c3cc(S(=O)(=O)O)cc(S(=O)(=O)O)c23)cc1NC(=O)c1cccc(NC(=O)Nc2cccc(C(=O)Nc3cc(C(=O)Nc4ccc(S(=O)(=O)O)c5cc(S(=O)(=O)O)cc(S(=O)(=O)O)c45)ccc3C)c2)c1 [SURAMIN]
GI50 at 24 h [1]: > 100 µM | GI50 [2]: 0.032 µM | selectivity ratio [3]: > 3120

CC[C@@H](C(=O)[C@@H](C)[C@@H](O)[C@H](C)[C@@H]1O[C@@H]([C@@H](CC)C(=O)OCC(F)(F)F)CC[C@@H]1C)[C@H]1O[C@]2(C=C[C@@H](O)[C@]3(CC[C@@](C)([C@H]4CC[C@](O)(CC)[C@H](C)O4)O3)O2)[C@H](C)C[C@@H]1C
GI50 at 24 h [1]: 32.5 µM | GI50 [2]: 2.9 µM | selectivity ratio [3]: 11.2

CC[C@@H](C(=O)[C@@H](C)[C@@H](O)[C@H](C)[C@@H]1O[C@@H]([C@@H](CC)C(=O)ONC(=O)c2ccccc2)CC[C@@H]1C)[C@H]1O[C@]2(C=CC(=O)[C@]3(CC[C@@](C)([C@H]4CC[C@](O)(CC)[C@H](C)O4)O3)O2)[C@H](C)C[C@@H]1C
GI50 at 24 h [1]: 2.24 µM | Activity [4]: inactive | GI50 [2]: 0.032 µM | selectivity ratio [3]: 70

CC[C@@H](C(=O)[C@@H](C)[C@@H](O)[C@H](C)[C@@H]1O[C@@H]([C@@H](CC)C(=O)OCC(F)(F)F)CC[C@@H]1C)[C@H]1O[C@]2(C=CC(=O)[C@]3(CC[C@@](C)([C@H]4CC[C@](O)(CC)[C@H](C)O4)O3)O2)[C@H](C)C[C@@H]1C
GI50 at 24 h [1]: > 100 µM | GI50 [2]: 3.01 µM | selectivity ratio [3]: > 33.2

CC[C@@H](C(=O)[C@@H](C)[C@@H](O)[C@H](C)[C@@H]1O[C@@H]([C@@H](CC)C(=O)ONC(=O)c2ccccc2O)CC[C@@H]1C)[C@H]1O[C@]2(C=C[C@@H](O)[C@]3(CC[C@@](C)([C@H]4CC[C@](O)(CC)[C@H](C)O4)O3)O2)[C@H](C)C[C@@H]1C
GI50 at 24 h [1]: 2.12 µM | Activity [4]: inactive | GI50 [2]: 0.035 µM | selectivity ratio [3]: 60.6

C#CCOC(=O)[C@H](CC)[C@H]1CC[C@H](C)[C@H]([C@@H](C)[C@H](O)[C@H](C)C(=O)[C@H](CC)[C@H]2O[C@]3(C=C[C@@H](O)[C@]4(CC[C@@](C)([C@H]5CC[C@](O)(CC)[C@H](C)O5)O4)O3)[C@H](C)C[C@@H]2C)O1
GI50 at 24 h [1]: 30 µM | GI50 [2]: 2.93 µM | selectivity ratio [3]: 10.2

CC[C@@H](C(=O)[C@@H](C)[C@@H](O)[C@H](C)[C@@H]1O[C@@H]([C@@H](CC)C(=O)NCCc2ccc(F)cc2)CC[C@@H]1C)[C@H]1O[C@]2(C=CC(=O)[C@]3(CC[C@@](C)([C@H]4CC[C@](O)(CC)[C@H](C)O4)O3)O2)[C@H](C)C[C@@H]1C
GI50 at 24 h [1]: 94.7 µM | GI50 [2]: 2.99 µM | selectivity ratio [3]: 31.7

C#CCNC(=O)[C@H](CC)[C@H]1CC[C@H](C)[C@H]([C@@H](C)[C@H](O)[C@H](C)C(=O)[C@H](CC)[C@H]2O[C@]3(C=C[C@@H](NCC#C)[C@]4(CC[C@@](C)([C@H]5CC[C@](O)(CC)[C@H](C)O5)O4)O3)[C@H](C)C[C@@H]2C)O1
GI50 at 24 h [1]: 38.9 µM | GI50 [2]: 3.04 µM | selectivity ratio [3]: 12.8

CC[C@@H](C(=O)[C@@H](C)[C@@H](O)[C@H](C)[C@@H]1O[C@@H]([C@@H](CC)C(=O)O)CC[C@@H]1C)[C@H]1O[C@]2(C=CC(=O)[C@]3(CC[C@@](C)([C@H]4CC[C@](O)(CC)[C@H](C)O4)O3)O2)[C@H](C)C[C@@H]1C
GI50 at 24 h [1]: 9.21 µM | Activity [4]: Active | GI50 [2]: 0.037 µM | selectivity ratio [3]: 252

C#CCN[C@@H]1C=C[C@]2(O[C@H]([C@@H](CC)C(=O)[C@@H](C)[C@@H](O)[C@H](C)[C@@H]3O[C@@H]([C@@H](CC)C(=O)O)CC[C@@H]3C)[C@@H](C)C[C@H]2C)O[C@@]12CC[C@@](C)([C@H]1CC[C@](O)(CC)[C@H](C)O1)O2
GI50 at 24 h [1]: 10.5 µM | IC50 [5]: 0.1 µM | Activity [4]: Active | GI50 [2]: 0.035 µM | selectivity ratio [3]: 300

C#CCNC(=O)[C@H](CC)[C@H]1CC[C@H](C)[C@H]([C@@H](C)[C@H](O)[C@H](C)C(=O)[C@H](CC)[C@H]2O[C@]3(C=C[C@@H](O)[C@]4(CC[C@@](C)([C@H]5CC[C@](O)(CC)[C@H](C)O5)O4)O3)[C@H](C)C[C@@H]2C)O1
GI50 at 24 h [1]: 35.5 µM | GI50 [2]: 3.06 µM | selectivity ratio [3]: 11.6

CC[C@@H](C(=O)[C@@H](C)[C@@H](O)[C@H](C)[C@@H]1O[C@@H]([C@@H](CC)C(=O)ONC(=O)c2ccccc2O)CC[C@@H]1C)[C@H]1O[C@]2(C=CC(=O)[C@]3(CC[C@@](C)([C@H]4CC[C@](O)(CC)[C@H](C)O4)O3)O2)[C@H](C)C[C@@H]1C
GI50 at 24 h [1]: 1.93 µM | Activity [4]: inactive | GI50 [2]: 0.034 µM | selectivity ratio [3]: 56.8

C#CCNC(=O)[C@H](CC)[C@H]1CC[C@H](C)[C@H]([C@@H](C)[C@H](O)[C@H](C)C(=O)[C@H](CC)[C@H]2O[C@]3(C=CC(=O)[C@]4(CC[C@@](C)([C@H]5CC[C@](O)(CC)[C@H](C)O5)O4)O3)[C@H](C)C[C@@H]2C)O1
GI50 at 24 h [1]: 38.6 µM | GI50 [2]: 3.18 µM | selectivity ratio [3]: 12.1

C#CCOC(=O)[C@H](CC)[C@H]1CC[C@H](C)[C@H]([C@@H](C)[C@H](O)[C@H](C)C(=O)[C@H](CC)[C@H]2O[C@]3(C=CC(=O)[C@]4(CC[C@@](C)([C@H]5CC[C@](O)(CC)[C@H](C)O5)O4)O3)[C@H](C)C[C@@H]2C)O1
GI50 at 24 h [1]: 29.6 µM | GI50 [2]: 3.03 µM | selectivity ratio [3]: 9.8

CC[C@@H](C(=O)[C@@H](C)[C@@H](O)[C@H](C)[C@@H]1O[C@@H]([C@@H](CC)C(=O)ONC(=O)c2ccccc2)CC[C@@H]1C)[C@H]1O[C@]2(C=C[C@@H](O)[C@]3(CC[C@@](C)([C@H]4CC[C@](O)(CC)[C@H](C)O4)O3)O2)[C@H](C)C[C@@H]1C
GI50 at 24 h [1]: 3.58 µM | GI50 [2]: 0.17 µM | selectivity ratio [3]: 21.1
